Data from ChEMBL document CHEMBL4043120 (Bioorg Med Chem, 2017).
Activity calls are given as the source filed them. The rule behind the calls is not given here.

Legend:
[1] = molecular target: T1, Histone-lysine N-methyltransferase EHMT1 (Homo sapiens) (UniProt Q9H9B1); test: Inhibition of EHMT1 (unknown origin) at 200 uM preincubated for 5 mins followed by SAM and biotinylated H3K9 peptide addition measured after 120 mins by HTRF assay relative to control
T1 sequence (whole entry): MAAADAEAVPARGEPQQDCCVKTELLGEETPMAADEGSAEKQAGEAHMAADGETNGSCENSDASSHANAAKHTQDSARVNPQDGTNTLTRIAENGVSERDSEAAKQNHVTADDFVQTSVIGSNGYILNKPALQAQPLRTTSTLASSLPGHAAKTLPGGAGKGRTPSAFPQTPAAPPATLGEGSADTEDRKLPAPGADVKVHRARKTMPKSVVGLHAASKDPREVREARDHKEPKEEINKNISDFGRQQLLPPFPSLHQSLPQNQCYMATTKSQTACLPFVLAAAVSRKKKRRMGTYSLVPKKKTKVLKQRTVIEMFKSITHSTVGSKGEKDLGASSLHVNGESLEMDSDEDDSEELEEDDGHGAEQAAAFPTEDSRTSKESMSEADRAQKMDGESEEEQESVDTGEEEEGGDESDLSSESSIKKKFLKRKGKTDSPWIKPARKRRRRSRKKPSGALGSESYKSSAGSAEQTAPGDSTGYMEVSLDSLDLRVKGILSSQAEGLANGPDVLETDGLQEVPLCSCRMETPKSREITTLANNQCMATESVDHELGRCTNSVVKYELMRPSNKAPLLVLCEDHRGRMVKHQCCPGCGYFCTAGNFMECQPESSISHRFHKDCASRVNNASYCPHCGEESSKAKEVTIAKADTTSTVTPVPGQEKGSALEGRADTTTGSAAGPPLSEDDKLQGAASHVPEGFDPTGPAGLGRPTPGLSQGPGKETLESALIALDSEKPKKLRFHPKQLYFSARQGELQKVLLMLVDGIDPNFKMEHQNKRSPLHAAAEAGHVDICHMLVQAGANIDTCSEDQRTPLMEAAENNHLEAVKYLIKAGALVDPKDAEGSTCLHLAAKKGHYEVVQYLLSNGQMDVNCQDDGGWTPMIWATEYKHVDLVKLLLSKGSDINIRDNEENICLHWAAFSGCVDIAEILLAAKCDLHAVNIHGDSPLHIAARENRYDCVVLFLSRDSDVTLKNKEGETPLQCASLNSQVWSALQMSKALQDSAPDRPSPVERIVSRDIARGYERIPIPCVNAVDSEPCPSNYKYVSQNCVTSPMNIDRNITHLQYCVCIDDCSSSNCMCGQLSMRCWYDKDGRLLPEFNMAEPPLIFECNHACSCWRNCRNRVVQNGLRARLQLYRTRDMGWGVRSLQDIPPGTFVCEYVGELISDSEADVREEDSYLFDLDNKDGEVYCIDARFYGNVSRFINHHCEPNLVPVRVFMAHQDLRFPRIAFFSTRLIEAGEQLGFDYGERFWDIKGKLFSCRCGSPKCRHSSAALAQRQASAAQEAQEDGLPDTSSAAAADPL
Outline: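 Final EHMT1 0.4 nM, biotinylated unmethylated H3(1-21)K9 peptide 150 nM, SAM 6 μM in 50 mM Tris-HCl pH 8.8, 50 mM NaCl, 1 mM DTT, 0.01% Tween-20; samples at 200 μM, 1% DMSO final. Detection by Eu-antibody plus streptavidin-XL665, 60 min. HTRF read: excitation 320 or 340 nm, emission 665/620 nm.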

[2] = molecular target: T1, Histone-lysine N-methyltransferase EHMT1 (Homo sapiens); test: (§1) Inhibition of EHMT1 (unknown origin) preincubated for 5 mins followed by SAM and biotinylated H3K9 peptide addition measured after 120 mins by HTRF assay
Outline: (§2)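 Final 0.4 nM enzyme, 150 nM biotinylated H3(1-21)K9 peptide, 6 μM SAM, pH 8.8 Tris buffer, 1% DMSO. Eu-antibody/SA-XL665 HTRF read at 665/620 nm. Mean±SEM of 3-4 independent experiments in triplicate.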

[3] = molecular target: T2, Histone-lysine N-methyltransferase EHMT1 (Homo sapiens, UniProt Q9H9B1); test: as §1; outline: as §2
T2 sequence (Q9H9B1 whole entry): T1 sequence (whole entry)

[4] = molecular target: T3, Histone-lysine N-methyltransferase EHMT2 (Homo sapiens) (UniProt Q96KQ7); test: (§3) Inhibition of EHMT2 (unknown origin) preincubated for 15 mins followed by SAM and biotinylated H3K9 peptide addition measured after 30 mins by TR-FRET assay
T3 sequence (whole entry): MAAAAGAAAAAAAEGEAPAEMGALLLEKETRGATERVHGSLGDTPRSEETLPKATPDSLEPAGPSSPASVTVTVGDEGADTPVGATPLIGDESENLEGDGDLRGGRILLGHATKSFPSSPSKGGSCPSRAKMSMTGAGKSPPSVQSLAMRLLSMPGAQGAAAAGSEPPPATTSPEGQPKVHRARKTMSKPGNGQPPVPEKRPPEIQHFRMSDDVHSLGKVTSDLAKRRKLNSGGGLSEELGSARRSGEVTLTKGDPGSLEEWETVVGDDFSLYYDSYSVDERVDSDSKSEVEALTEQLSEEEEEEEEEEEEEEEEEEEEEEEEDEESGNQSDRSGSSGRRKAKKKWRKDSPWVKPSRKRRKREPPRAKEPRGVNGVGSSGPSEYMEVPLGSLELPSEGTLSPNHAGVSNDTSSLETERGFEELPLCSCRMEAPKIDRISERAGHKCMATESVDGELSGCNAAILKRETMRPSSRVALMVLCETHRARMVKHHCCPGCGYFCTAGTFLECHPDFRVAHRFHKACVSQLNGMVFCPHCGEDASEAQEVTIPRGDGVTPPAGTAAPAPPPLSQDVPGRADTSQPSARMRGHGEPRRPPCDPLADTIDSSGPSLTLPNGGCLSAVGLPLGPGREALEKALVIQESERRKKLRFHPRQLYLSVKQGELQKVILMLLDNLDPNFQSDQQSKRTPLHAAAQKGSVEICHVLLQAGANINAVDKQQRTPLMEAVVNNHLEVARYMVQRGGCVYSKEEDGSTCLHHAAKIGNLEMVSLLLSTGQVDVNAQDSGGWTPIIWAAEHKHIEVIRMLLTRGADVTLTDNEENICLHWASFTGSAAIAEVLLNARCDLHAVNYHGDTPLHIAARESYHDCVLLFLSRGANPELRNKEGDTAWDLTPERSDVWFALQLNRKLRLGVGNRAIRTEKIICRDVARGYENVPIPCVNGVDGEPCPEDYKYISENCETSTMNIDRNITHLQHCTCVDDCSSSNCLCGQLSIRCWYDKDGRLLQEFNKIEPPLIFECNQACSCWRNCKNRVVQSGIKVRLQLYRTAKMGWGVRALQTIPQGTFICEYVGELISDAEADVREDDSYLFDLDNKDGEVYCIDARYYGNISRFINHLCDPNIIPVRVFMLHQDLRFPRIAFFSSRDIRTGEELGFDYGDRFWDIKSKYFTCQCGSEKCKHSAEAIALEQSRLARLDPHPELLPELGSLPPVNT

[5] = molecular target: T3, Histone-lysine N-methyltransferase EHMT2 (Homo sapiens); test: Inhibition of EHMT2 (unknown origin) at 400 uM preincubated for 15 mins followed by SAM and biotinylated H3K9 peptide addition measured after 30 mins by TR-FRET assay relative to control
Outline: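 Single-point EHMT2 screen at 400 μM, 1% DMSO. Final 0.6 nM EHMT2, 0.5 µM biotinylated H3(1-21)K9 peptide, 3 µM SAM in 50 mM Tris-HCl pH 9.0, 50 mM NaCl, 1 mM DTT, 0.01% Tween-20. Detection 60 min with final 2 nM Eu-antibody, 50 nM ULight-streptavidin, 0.0001% poly-L-lysine. TR-FRET read at 665/620 nm.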

[6] = molecular target: Protein arginine N-methyltransferase 1 (Homo sapiens) (UniProt Q99873); test: Inhibition of PRMT1 (unknown origin) at 400 uM preincubated for 5 mins followed by SAM and H4 (1 to 25 residues) peptide addition measured after 1 hr by HTRF assay relative to control
HL-60 = test: Antiproliferative activity against human HL60 cells at 200 uM after 72 hrs by CCK8 assay relative to control; format: functional; details: HL-60, 72 h
MDA-MB-231 = test: Antiproliferative activity against human MDA-MB-231 cells at 200 uM after 72 hrs by sulforhodamine B assay relative to control; format: functional; details: MDA-MB-231, 72 h
[7] = molecular target: T4, Histone-lysine N-methyltransferase EHMT2 (Homo sapiens, UniProt Q96KQ7); test: as §3
T4 sequence (Q96KQ7 whole entry): T3 sequence (whole entry)

[8] = molecular target: T2, Histone-lysine N-methyltransferase EHMT1; test: Inhibition of EHMT1 (unknown origin)

Chain of Protein arginine N-methyltransferase 1 (Homo sapiens) (Q99873 whole entry, looked up, the tested form may be a part): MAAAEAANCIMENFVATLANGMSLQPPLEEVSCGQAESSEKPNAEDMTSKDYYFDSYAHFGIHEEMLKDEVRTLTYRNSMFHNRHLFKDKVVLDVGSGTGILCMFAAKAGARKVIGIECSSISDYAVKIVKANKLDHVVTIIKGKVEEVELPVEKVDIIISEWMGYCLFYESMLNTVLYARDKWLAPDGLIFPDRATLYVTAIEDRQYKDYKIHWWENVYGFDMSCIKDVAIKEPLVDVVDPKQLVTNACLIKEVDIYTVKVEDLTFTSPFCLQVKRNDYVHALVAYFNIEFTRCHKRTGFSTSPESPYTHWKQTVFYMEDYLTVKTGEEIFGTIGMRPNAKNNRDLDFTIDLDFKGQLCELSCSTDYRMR

Compound | inhibition [1] | inhibition [2] | IC50 ([3]; read-out: IC50) [µM] | inhibition [4] | inhibition [5] [%] | inhibition [6] | IC50 [3] | IC50 [7] [µM] | IC50 [8] [µM] | inhibition at 200 µM (HL-60) [%] | inhibition at 200 µM (MDA-MB-231) [%]
COc1cc2nc(N3CCCN(C)CC3)nc(NC3CCN(Cc4ccccc4)CC3)c2cc1OC |  |  |  |  |  |  |  |  |  | 81.8 | 87.2
Nc1ncnc2c1ncn2[C@@H]1O[C@H](C[C@@H](N)CCC2CCCCC2)[C@@H](O)[C@H]1O | 40.9% | Dose-dependent effect |  | Dose-dependent effect | 42.7 |  |  |  |  |  | 
CN(CC1CCCCC1)C[C@H]1O[C@@H](n2cnc3c(N)ncnc32)[C@H](O)[C@@H]1O | inactive | Dose-dependent effect |  | Dose-dependent effect | 31.9 |  | Not Active |  |  |  | 
CCCN(CC1CCCCC1)C[C@H]1O[C@@H](n2cnc3c(N)ncnc32)[C@H](O)[C@@H]1O | inactive | Dose-dependent effect |  | Dose-dependent effect | 19.8 |  | Not Active |  |  |  | 
Nc1ncnc2c1ncn2[C@@H]1O[C@H](C[C@H](N)CCC2CCCCC2)[C@@H](O)[C@H]1O | 46.3% | Dose-dependent effect |  | Dose-dependent effect | 47.8 |  |  |  |  |  | 
CCN(CC1CCCCC1)C[C@H]1O[C@@H](n2cnc3c(N)ncnc32)[C@H](O)[C@@H]1O | 24.1% | Dose-dependent effect |  | Dose-dependent effect | 39.1 |  |  |  |  |  | 
Nc1ncnc2c1ncn2[C@@H]1O[C@H](C[C@@H](N)CC[C@H](N)C(=O)O)[C@@H](O)[C@H]1O [SINEFUNGIN] | 100% | Dose-dependent effect | 28.4 | Dose-dependent effect | 79.5 |  |  |  | 0.1 to 20 | 41 | 42.8

Continued, in another order:

inhibition [1] | inhibition [2] | IC50 ([3]; read-out: IC50) [µM] | inhibition [4] | inhibition [5] [%] | inhibition [6] | IC50 [3] | IC50 [7] [µM] | IC50 [8] [µM] | Compound | inhibition at 200 µM (HL-60) [%] | inhibition at 200 µM (MDA-MB-231) [%]
58.1% | Dose-dependent effect | 146 | Dose-dependent effect | 45.3 | inactive |  |  |  | Nc1ncnc2c1ncn2[C@@H]1O[C@H](C[C@H](N)CC2CCCCC2)[C@@H](O)[C@H]1O |  | 
53.2% | Dose-dependent effect | 115 | Dose-dependent effect | 44 |  |  |  |  | Nc1ncnc2c1ncn2[C@@H]1O[C@H](C[C@H](N)CC2CCC2)[C@@H](O)[C@H]1O |  | 
88.9% | Dose-dependent effect | 21.8 | Dose-dependent effect | 77.6 | inactive |  | 39.6 |  | Nc1ncnc2c1ncn2[C@@H]1O[C@H](C[C@@H](N)CC2CC2)[C@@H](O)[C@H]1O | 37.9 to 38.4 | 41.4
69.7% | Dose-dependent effect | 47.7 | Dose-dependent effect | 58.9 | inactive |  | 169 |  | Nc1ncnc2c1ncn2[C@@H]1O[C@H](C[C@@H](N)CC2CCC2)[C@@H](O)[C@H]1O |  | 
75.7% | Dose-dependent effect | 95.1 | Dose-dependent effect | 55.3 | inactive |  | 191 |  | Nc1ncnc2c1ncn2[C@@H]1O[C@H](C[C@@H](N)CC2CCCC2)[C@@H](O)[C@H]1O |  | 
12.5% | Dose-dependent effect |  | Dose-dependent effect | 43.6 |  |  |  |  | Nc1ncnc2c1ncn2[C@@H]1O[C@H](C[C@H](N)CC2CCCC2)[C@@H](O)[C@H]1O |  | 
52.2% | Dose-dependent effect |  | Dose-dependent effect | 65.7 | 20% |  | 67.2 |  | Nc1ncnc2c1ncn2[C@@H]1O[C@H](C[C@H](N)CC2CC2)[C@@H](O)[C@H]1O |  | 
72.7% | Dose-dependent effect | 204 | Dose-dependent effect | 43.7 | inactive |  |  |  | Nc1ncnc2c1ncn2[C@@H]1O[C@H](C[C@@H](N)CC2CCCCC2)[C@@H](O)[C@H]1O |  | 
